Reference: ChEMBL document CHEMBL4428122, “Design, synthesis, and biological characterization of novel PEG-linked dimeric modulators for CXCR4” (Bioorg Med Chem, 2016)
The source made the active and inactive calls. The calls are words filed in the database; no cut-off is given here. Non-standard residues stand in square brackets, D forms with d. Residues, ends and D or L forms follow the SMILES beside them.

Tests used:
[1] = molecular target: T1, C-X-C chemokine receptor type 4 (Homo sapiens, UniProt P61073); assay: Binding affinity to CXCR4 (unknown origin) expressed in CHO cells measured after 40 mins by 12G5 antibody competition assay; format: cell-based
T1 sequence (P61073 whole entry): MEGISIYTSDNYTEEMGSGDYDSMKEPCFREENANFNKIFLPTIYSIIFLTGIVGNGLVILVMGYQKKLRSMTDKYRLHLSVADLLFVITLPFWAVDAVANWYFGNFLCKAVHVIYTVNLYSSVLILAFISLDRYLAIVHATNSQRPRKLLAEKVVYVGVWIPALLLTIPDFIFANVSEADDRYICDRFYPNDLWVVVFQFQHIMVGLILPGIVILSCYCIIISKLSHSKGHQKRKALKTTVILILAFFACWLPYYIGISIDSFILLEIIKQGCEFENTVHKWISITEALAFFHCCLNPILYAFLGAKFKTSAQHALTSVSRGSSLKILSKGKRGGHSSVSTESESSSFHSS

[2] = molecular target: T1, C-X-C chemokine receptor type 4; assay: Agonist activity at CXCR4 in human SupT1 cells assessed as increase Ca2+ influx at 2 uM by fura-2/AM dye-based fluorescence analysis; format: functional, cell-based
Outline: (§1)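 They were loaded at 10^7 cells/mL with 2 μM fura-2/AM and 5 μM probenecid for 30 min, then resuspended at 2 × 10^6 cells/mL. After a 2 min baseline, peptide was added. Ex 340/380 nm, em 510 nm.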

[3] = molecular target: T1, C-X-C chemokine receptor type 4; assay: Agonist activity at CXCR4 in human SupT1 cells assessed as increase in Ca2+ influx by fura-2/AM dye-based fluorescence analysis; format: functional, cell-based; outline: as §1
[4] = molecular target: T1, C-X-C chemokine receptor type 4; assay: Antagonist activity at CXCR4 in human SupT1 cells assessed as inhibition of CXCL12-induced cell migration at 100 nM preincubated for 2 hrs followed by CXCL12 addition measured after 3 hrs by Cell titer-Blue reagent-based transwell assay
Outline: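 SUP-T1 cells were washed in RPMI1640 with 0.5% BSA, and 1 × 10^6 cells were incubated with peptide for 2 h. Cells were then seeded in upper transwell chambers (5 μm pores) over a lower chamber with 10 nM SDF-1α, or buffer alone for background. Migration ran 3 h at 37°C. Migrated cells were expressed as % of seeded cells. At least three independent experiments, mean ± S.E.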

[5] = molecular target: T1, C-X-C chemokine receptor type 4; assay: Antagonist activity at CXCR4 in human SupT1 cells assessed as inhibition of CXCL12-induced Ca2+ influx preincubated for 2 to 3 mins prior CXCL12-stimulation by fura-2/AM dye-based fluorescence analysis; format: functional, cell-based
Outline: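 Fura-2/AM-loaded SUP-T1 cells (2 μM dye, 5 μM probenecid, 30 min; 2 × 10^6 cells/mL in Hepes pH 7.4 saline with Ca2+/Mg2+, glucose, 0.025% BSA) were pre-incubated with peptide for 2–3 min, then stimulated with SDF-1α. Fluorescence was read at ex 340/380 nm, em 510 nm.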

SUP-T1 = assay: Cytotoxicity against human SupT1 cells at 100 nM; format: cell-based; conditions: sup-t1, 0.1 µM

| Compound | inhibition [4] [%] | antagonist activity (qualitative) [5] | Activity (SUP-T1) | further results |
| --- | --- | --- | --- | --- |
| CC(C)C[C@@H](N)C(=O)NCC(=O)N[C@H](C)C(=O)N[C@H](CO)C(=O)N[C@H](Cc1c[nH]c2ccccc12)C(=O)N[C@H](Cc1cnc[nH]1)C(=O)N[C@H](CCCNC(=N)N)C(=O)N1CCC[C@@H]1C(=O)N[C@H](CC(=O)O)C(=O)N[C@H](CCCCN)C(=O)O (H-[dL]G[dA][dS][dW][dH][dR][dP][dD][dK]-OH) | – | – | – | IC50 ([1]; read-out: IC50): 2 µM |
| CC(C)C[C@@H](N)C(=O)NCC(=O)N[C@H](C)C(=O)N[C@H](CO)C(=O)N[C@H](Cc1c[nH]c2ccccc12)C(=O)N[C@H](Cc1cnc[nH]1)C(=O)N[C@H](CCCNC(=N)N)C(=O)N1CCC[C@@H]1C(=O)N[C@H](CC(=O)O)C(=O)N[C@H](CCCCN)C(=O)NCCOCCOCCOCCC(=O)N[C@@H](CCCCNC(=O)CCOCCOCCOCCNC(=O)[C@H](CCCNC(=N)N)NC(=O)[C@H](Cc1ccc(O)cc1)NC(=O)[C@H](CO)NC(=O)[C@H](CC(C)C)NC(=O)[C@H](CO)NC(=O)[C@@H](NC(=O)[C@@H]1CCCN1C(=O)[C@@H](N)CCCCN)C(C)C)C(N)=O | – | – | – | Activity [2]: Active |
| CC(C)C[C@@H](N)C(=O)NCC(=O)N[C@H](C)C(=O)N[C@H](CO)C(=O)N[C@H](Cc1c[nH]c2ccccc12)C(=O)N[C@H](Cc1cnc[nH]1)C(=O)N[C@H](CCCNC(=N)N)C(=O)N1CCC[C@@H]1C(=O)N[C@H](CC(=O)O)C(=O)N[C@H](CCCCN)C(=O)NCCOCCOCCOCCC(=O)N[C@@H](CCCCNC(=O)CCOCCOCCOCCOCCOCCNC(=O)[C@H](CO)NC(=O)[C@H](CC(C)C)NC(=O)[C@H](CO)NC(=O)[C@@H](NC(=O)[C@@H]1CCCN1C(=O)[C@@H](N)CCCCN)C(C)C)C(N)=O | – | – | – | Activity [3]: inactive |
| CC(C)C[C@@H](N)C(=O)NCC(=O)N[C@H](C)C(=O)N[C@H](CO)C(=O)N[C@H](Cc1c[nH]c2ccccc12)C(=O)N[C@H](Cc1cnc[nH]1)C(=O)N[C@H](CCCNC(=N)N)C(=O)N[C@H](C)C(=O)N[C@H](CC(=O)O)C(=O)N[C@H](CCCCN)C(=O)NCCOCCOCCOCCC(=O)NCCCC[C@H](NC(=O)CCOCCOCCOCCNC(=O)[C@@H](CCCCN)NC(=O)[C@@H](CC(=O)O)NC(=O)[C@@H](C)NC(=O)[C@@H](CCCNC(=N)N)NC(=O)[C@@H](Cc1cnc[nH]1)NC(=O)[C@@H](Cc1c[nH]c2ccccc12)NC(=O)[C@@H](CO)NC(=O)[C@@H](C)NC(=O)CNC(=O)[C@H](N)CC(C)C)C(N)=O | 23 | Active | Non-Toxic | – |
| CC(C)C[C@@H](N)C(=O)NCC(=O)N[C@H](C)C(=O)N[C@H](CO)C(=O)N[C@H](Cc1c[nH]c2ccccc12)C(=O)N[C@H](Cc1cnc[nH]1)C(=O)N[C@H](CCCNC(=N)N)C(=O)N1CCC[C@@H]1C(=O)NCCOCCOCCOCCOCCOCCC(=O)NCCCC[C@H](NC(=O)CCOCCOCCOCCOCCOCCNC(=O)[C@H]1CCCN1C(=O)[C@@H](CCCNC(=N)N)NC(=O)[C@@H](Cc1cnc[nH]1)NC(=O)[C@@H](Cc1c[nH]c2ccccc12)NC(=O)[C@@H](CO)NC(=O)[C@@H](C)NC(=O)CNC(=O)[C@H](N)CC(C)C)C(N)=O | 34 | – | Non-Toxic | – |
| CC(C)C[C@@H](N)C(=O)NCC(=O)N[C@H](C)C(=O)N[C@H](CO)C(=O)N[C@H](Cc1c[nH]c2ccccc12)C(=O)N[C@H](Cc1cnc[nH]1)C(=O)N[C@H](CCCNC(=N)N)C(=O)N1CCC[C@@H]1C(=O)N[C@H](C)C(=O)N[C@H](CCCCN)C(=O)NCCOCCOCCOCCC(=O)NCCCC[C@H](NC(=O)CCOCCOCCOCCNC(=O)[C@@H](CCCCN)NC(=O)[C@@H](C)NC(=O)[C@H]1CCCN1C(=O)[C@@H](CCCNC(=N)N)NC(=O)[C@@H](Cc1cnc[nH]1)NC(=O)[C@@H](Cc1c[nH]c2ccccc12)NC(=O)[C@@H](CO)NC(=O)[C@@H](C)NC(=O)CNC(=O)[C@H](N)CC(C)C)C(N)=O | 21 | Active | Non-Toxic | – |
| CC(C)C[C@@H](N)C(=O)NCC(=O)N[C@H](C)C(=O)N[C@H](CO)C(=O)N[C@H](Cc1c[nH]c2ccccc12)C(=O)N[C@H](Cc1cnc[nH]1)C(=O)N[C@H](CCCNC(=N)N)C(=O)N1CCC[C@@H]1C(=O)N[C@H](CC(=O)O)C(=O)N[C@H](CCCCN)C(=O)NCCOCCOCCOCCOCCOCCC(=O)N[C@@H](CCCCNC(=O)CCOCCOCCOCCOCCOCCNC(=O)[C@H](CCCNC(=N)N)NC(=O)[C@H](Cc1ccc(O)cc1)NC(=O)[C@H](CO)NC(=O)[C@H](CC(C)C)NC(=O)[C@H](CO)NC(=O)[C@@H](NC(=O)[C@@H]1CCCN1C(=O)[C@@H](N)CCCCN)C(C)C)C(N)=O | – | – | – | Activity [3]: inactive |
| H-KPVSLSYR-OH | – | – | – | IC50 ([1]; cho): Not Active |
| CC(C)C[C@@H](N)C(=O)NCC(=O)N[C@H](C)C(=O)N[C@H](CO)C(=O)N[C@H](Cc1c[nH]c2ccccc12)C(=O)N[C@H](Cc1cnc[nH]1)C(=O)N[C@H](CCCNC(=N)N)C(=O)N1CCC[C@@H]1C(=O)N[C@H](CC(=O)O)C(=O)N[C@H](CCCCN)C(=O)NC(=O)[C@@H](CCCCN)NC(=O)[C@@H](CC(=O)O)NC(=O)[C@H]1CCCN1C(=O)[C@@H](CCCNC(=N)N)NC(=O)[C@@H](Cc1cnc[nH]1)NC(=O)[C@@H](Cc1c[nH]c2ccccc12)NC(=O)[C@@H](CO)NC(=O)[C@@H](C)NC(=O)CNC(=O)[C@H](N)CC(C)C | – | – | – | IC50 ([1]; read-out: IC50): 0.462 µM |
| CC(C)C[C@@H](N)C(=O)NCC(=O)N[C@H](C)C(=O)N[C@H](CO)C(=O)N[C@H](Cc1c[nH]c2ccccc12)C(=O)N[C@H](Cc1cnc[nH]1)C(=O)N[C@H](CCCNC(=N)N)C(=O)N1CCC[C@@H]1C(=O)N[C@H](CC(=O)O)C(=O)N[C@H](CCCCN)C(=O)NCCOCCOCCOCCC(=O)N[C@@H](CCCCNC(=O)CCOCCOCCOCCNC(=O)[C@H](CC(C)C)NC(=O)[C@H](CO)NC(=O)[C@@H](NC(=O)[C@@H]1CCCN1C(=O)[C@@H](N)CCCCN)C(C)C)C(N)=O | – | – | – | Activity [3]: inactive |
| CC(C)C[C@@H](N)C(=O)NCC(=O)N[C@H](C)C(=O)N[C@H](CO)C(=O)N[C@H](Cc1c[nH]c2ccccc12)C(=O)N[C@H](Cc1cnc[nH]1)C(=O)N[C@H](CCCNC(=N)N)C(=O)N1CCC[C@@H]1C(=O)N[C@H](CC(=O)O)C(=O)N[C@H](CCCCN)C(=O)NCCOCCOCCOCCOCCOCCC(=O)NCCCC[C@H](NC(=O)CCOCCOCCOCCOCCOCCNC(=O)[C@@H](CCCCN)NC(=O)[C@@H](CC(=O)O)NC(=O)[C@H]1CCCN1C(=O)[C@@H](CCCNC(=N)N)NC(=O)[C@@H](Cc1cnc[nH]1)NC(=O)[C@@H](Cc1c[nH]c2ccccc12)NC(=O)[C@@H](CO)NC(=O)[C@@H](C)NC(=O)CNC(=O)[C@H](N)CC(C)C)C(N)=O | – | Active | Non-Toxic | – |
| CC(C)C[C@@H](N)C(=O)NCC(=O)N[C@H](C)C(=O)N[C@H](CO)C(=O)N[C@H](Cc1c[nH]c2ccccc12)C(=O)N[C@H](Cc1cnc[nH]1)C(=O)N[C@H](CCCNC(=N)N)C(=O)N1CCC[C@@H]1C(=O)N[C@H](CC(=O)O)C(=O)N[C@H](CCCCN)C(=O)N[C@H](CCCCNC(=O)[C@H](CCCNC(=N)N)NC(=O)[C@H](Cc1ccc(O)cc1)NC(=O)[C@H](CO)NC(=O)[C@H](CC(C)C)NC(=O)[C@H](CO)NC(=O)[C@@H](NC(=O)[C@@H]1CCCN1C(=O)[C@@H](N)CCCCN)C(C)C)C(N)=O | – | – | – | Activity [3]: Active; IC50 ([1]; read-out: IC50): 0.502 µM |
| CC(C)C[C@@H](N)C(=O)NCC(=O)N[C@H](C)C(=O)N[C@H](CO)C(=O)N[C@H](Cc1c[nH]c2ccccc12)C(=O)N[C@H](Cc1cnc[nH]1)C(=O)N[C@H](CCCNC(=N)N)C(=O)N1CCC[C@@H]1C(=O)NCCOCCOCCOCCC(=O)NCCCC[C@H](NC(=O)CCOCCOCCOCCNC(=O)[C@H]1CCCN1C(=O)[C@@H](CCCNC(=N)N)NC(=O)[C@@H](Cc1cnc[nH]1)NC(=O)[C@@H](Cc1c[nH]c2ccccc12)NC(=O)[C@@H](CO)NC(=O)[C@@H](C)NC(=O)CNC(=O)[C@H](N)CC(C)C)C(N)=O | 28 | Active | Non-Toxic | – |
| CC(C)C[C@@H](N)C(=O)NCC(=O)N[C@H](C)C(=O)N[C@H](CO)C(=O)N[C@H](Cc1c[nH]c2ccccc12)C(=O)N[C@H](Cc1cnc[nH]1)C(=O)N[C@H](CCCNC(=N)N)C(=O)N1CCC[C@@H]1C(=O)N[C@H](CC(=O)O)C(=O)N[C@H](CCCCN)C(=O)NCCOCCOCCOCCC(=O)NCCCC[C@H](NC(=O)CCOCCOCCOCCNC(=O)[C@@H](CCCCN)NC(=O)[C@@H](CC(=O)O)NC(=O)[C@H]1CCCN1C(=O)[C@@H](CCCNC(=N)N)NC(=O)[C@@H](Cc1cnc[nH]1)NC(=O)[C@@H](Cc1c[nH]c2ccccc12)NC(=O)[C@@H](CO)NC(=O)[C@@H](C)NC(=O)CNC(=O)[C@H](N)CC(C)C)C(N)=O | 67 | – | Non-Toxic | – |
| CC(C)C[C@@H](N)C(=O)NCC(=O)N[C@H](C)C(=O)N[C@H](CO)C(=O)N[C@H](Cc1c[nH]c2ccccc12)C(=O)N[C@H](Cc1cnc[nH]1)C(=O)N[C@H](CCCNC(=N)N)C(=O)N1CCC[C@@H]1C(=O)N[C@H](CC(=O)O)C(=O)N[C@H](CCCCN)C(=O)NCCOCCOCCOCCOCCOCCOCCOCCC(=O)NCCCC[C@H](NC(=O)CCOCCOCCOCCOCCOCCOCCOCCNC(=O)[C@@H](CCCCN)NC(=O)[C@@H](CC(=O)O)NC(=O)[C@H]1CCCN1C(=O)[C@@H](CCCNC(=N)N)NC(=O)[C@@H](Cc1cnc[nH]1)NC(=O)[C@@H](Cc1c[nH]c2ccccc12)NC(=O)[C@@H](CO)NC(=O)[C@@H](C)NC(=O)CNC(=O)[C@H](N)CC(C)C)C(N)=O | 48 | Active | Non-Toxic | – |
